Shown are actives, neighbours in structure and some others; about 3.7% of the full set was active somewhere.
hERG protect – hERG rescue from dofetilide block, primary screen, cell-based, CHO-hERG, FluxOR thallium flux, dofetilide IC70 | 310,000 tested, 0.51% active | dofetilide IC70 present | Voltage-gated inwardly rectifying potassium channel KCNH2 (Homo sapiens), Q12809 | activation (rescue from dofetilide block), less the hit threshold, % at 10 µM | AID 1511, 2009;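 active = activation above the mean of controls blocked by dofetilide plus 5 SD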;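 also: thallium influx through hERG after potassium depolarization seen as dye fluorescence rise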
KCNQ1 inh – inhibitors of human KCNQ1 channel, primary screen, cell-based, thallium flux, high-throughput | CHO-K1 KCNQ1, FluxOR thallium flux fluorescence; stronger effect = higher value | B-score at 10 µM | 310,000 tested, 1.3% active | Potassium voltage-gated channel subfamily KQT member 1 (Homo sapiens), P51787;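 active = compounds whose thallium flux B-score, printed positive for inhibition, exceeds three library SD while starting fluorescence stays within three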;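 also: channel opened by potassium depolarization with thallium stimulus after 20 min compound exposure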
KCNK9 inh – KCNK9 potassium channel inhibitors, primary screen, HEK293 cells, thallium flux; Potassium channel subfamily K member 9 (Homo sapiens), Q9NPC2; FluxOR thallium flux fluorescence; stronger effect = lower value; B-score at 10 µM; 310,000 tested, 1.2% active;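 active = ratio B-score over 3 SD below the library mean, with starting fluorescence within 5 SD of its mean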;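 also: negative B-score means less thallium flux so channel inhibition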
KCNQ1 act – potentiators or activators of KCNQ1 channel, primary screen, cell-based, thallium flux, high-throughput; B-score at 10 µM; CHO-K1 KCNQ1, thallium flux FluxOR fluorescence; stronger effect = higher value; 310,000 tested, 0.35% active;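 active = fluorescence ratio B-score, a plate-corrected score, at least three library SD, with initial intensity B-score within 5 SD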
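Assay system: CHO-K1 cells stably expressing KCNQ1; Medium: assay buffer with matched DMSO; Also added: K+/Tl+ depolarizing stimulus; Dosing: single dose; Timing: dye 90 min, compound 20 min, room temperature; Measured by: kinetic FluxOR thallium fluorescence, 10-s 1-Hz baseline, 110-s post-stimulus read; Read-out: peak-minus-minimum fluorescence over initial fluorescence, negative-control normalized, B-scored.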
KCNK3 inh – human KCNK3 channel inhibitors, primary screen, CHO cells, FluxOR thallium flux, B-score; AID 602410, 2012; Potassium channel subfamily K member 3 (Homo sapiens), O14649; 340,000 tested, 0.84% active; B-score at 10 µM; FluxOR fluorescence; stronger effect = lower value;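 active = B-score under library mean minus 4 SD, starting fluorescence ratio at most library mean plus 5 SD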;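 also: more negative B-score means stronger inhibition of thallium flux through KCNK3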
Kir21 inh – inhibitors of mouse Kir2.1 inward-rectifier potassium channel; B-score at 10 µM; 310,000 tested, 0.85% active; HEK293-Kir2.1, FluxOR thallium flux fluorescence; stronger effect = lower value;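 active = fluorescence ratio B-score at or below minus 3 SD of library scores, with starting-brightness B-score within 2 SD, cut at about -4.2 in these data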;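 also: channel flux triggered by added potassium and thallium sulfate stimulus; B-score of peak minus minimum fluorescence over baseline after thallium stimulus; more negative B-score means stronger Kir2.1 block with less thallium influx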
Target sequence (P35561 whole entry, looked up): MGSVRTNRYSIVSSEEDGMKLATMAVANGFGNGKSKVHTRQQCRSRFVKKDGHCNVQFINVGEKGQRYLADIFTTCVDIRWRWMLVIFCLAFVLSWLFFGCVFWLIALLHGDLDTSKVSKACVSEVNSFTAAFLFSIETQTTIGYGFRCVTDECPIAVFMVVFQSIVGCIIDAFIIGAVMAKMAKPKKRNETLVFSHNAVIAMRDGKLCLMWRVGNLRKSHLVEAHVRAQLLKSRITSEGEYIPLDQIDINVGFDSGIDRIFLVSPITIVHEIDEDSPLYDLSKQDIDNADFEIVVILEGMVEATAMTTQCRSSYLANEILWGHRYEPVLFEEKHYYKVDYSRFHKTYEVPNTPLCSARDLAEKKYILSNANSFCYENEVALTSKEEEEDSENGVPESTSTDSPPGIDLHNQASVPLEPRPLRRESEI
KCNK9 block conf – KCNK9 potassium channel inhibitors, confirmation, HEK293 cells, thallium flux, duplicate. 4,900 tested, 43% active. shares compounds with KCNK9 inh. FluxOR thallium flux fluorescence. AID 492992, 2010. inhibition, % at 10 µM;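 active = thallium signal inhibited by more than 5 SD of the compound-free buffer control wells, on both duplicate plates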;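 also: 0% = assay buffer control wells without compound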
Kir21 sel – mouse Kir2.1 channel inhibition, confirmation, selectivity assay for KCNK9 modulator project, cell-based, HEK293, thallium flux; 4,900 tested, 4% active; Kir2.1 cells, FluxOR thallium flux fluorescence; shares compounds with KCNK9 inh; AID 492993, 2010; inhibition, % at 10 µM;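 active = thallium signal drop more than 5 SD beyond the mean of the no-compound control wells, seen in both duplicate plates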;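 also: signal is fluorescence rise after thallium addition divided by baseline fluorescence; plate controls were assay buffer only for no effect and full block by chlorpromazine control for full effect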
HEK293 Tl ctr – thallium flux in non-induced HEK293 cells, confirmation, counter-screen for KCNK9 inhibitor project, cell-based, second counter screen, non-induced KCNK9-HEK293; shares compounds with KCNK9 inh; FluxOR thallium flux; inhibition, % at 10 µM; 4,900 tested, 40% active;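 active = thallium signal drop beyond 5 SD of the untreated control mean, on both duplicate plates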;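 also: plate controls were buffer only IC0 wells for no effect and SID17386958 at its maximal inhibitory level for full effect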
Numbers without * were called inactive; i = inactive; . = no result shown.

SMILES	hERG protect	KCNQ1 inh	KCNK9 inh	KCNQ1 act	KCNK3 inh	Kir21 inh	KCNK9 block conf	Kir21 sel	HEK293 Tl ctr
COc1ccc(CN(C)C(=O)CCN2C(=O)c3ccccc3C2=O)c(OC)c1OC	-1	i	i	i	i	1.3	.	.	.
CS(=O)(=O)c1ccc(Cl)c(NC(=O)COC(=O)COc2ccc3c(c2)CCC3)c1	-12	i	i	i	i	-1.7	.	.	.
CCC(CC)C(=O)Oc1c(Sc2ccccc2[N+](=O)[O-])c(C)nn1C(C)(C)C	-12	i	-12*	i	i	0.3	52%*	i	33%*
O=C(Nc1ccccc1Cl)c1cccc(COc2cc(Cl)ccc2Cl)c1	-4	i	-11*	i	i	-0.54	30%*	i	i
C#CCN(C(=O)c1cc(COc2ccc(C)c(C)c2)on1)C1CCCCC1	-13	6*	i	i	i	0.81	i	i	i
COc1ccccc1/C=C/C=N/n1c(-c2ccc(Cl)cc2)n[nH]c1=S	-6	i	i	i	i	0.04	i	i	i
CCCCN(CC)C(=O)CSc1nc2n[nH]c(C)c2c(=N)n1-c1cccc(C)c1	-3	i	-9.2*	i	i	-0.4	34%*	i	i
CCc1ccc(CN(C)CC(=O)Nc2ccc3c(c2)CCC3)cc1	-18	i	i	i	i	-1.5	i	i	i
CCOC(=O)C1=C(CC)Nc2ccccc2N=C1NC(=O)c1oc2ccccc2c1C	-34	i	-11*	i	i	-0.04	35%*	i	27%*
O=S(=O)(c1ccccc1)N1CCN(Cc2ccc(Cl)cc2)CC1	-16	i	i	i	i	1.3	i	i	i
CCOc1cc(N2CCOCC2)c(OCC)cc1NC(=O)CN1CCC(Cc2ccccc2)CC1	-4	i	i	i	i	-1.8	i	i	i
COc1ccc(-c2cccc(C(=O)Nc3ccccc3C)c2)cc1	-7	i	i	i	i	-0.59	.	.	.
CC(C)(C)N(Cc1ccccc1)C(=O)c1ccc(Cl)cc1[N+](=O)[O-]	-20	i	i	i	i	-0.01	i	i	i
COc1ccc2c(c1)-c1c(ssc1=S)C(C)(C)N2C(=O)CSC1=NCCS1	-11	i	-12*	i	i	-0.03	46%*	i	38%*
O=C(CS(=O)(=O)c1ccc(Cl)cc1)NCc1ccccc1	-6	i	i	i	i	-0.83	.	.	.
CC(O)CNCc1ccc(-c2ccccc2)cc1 (stereo not drawn)	-8	i	i	i	i	0.15	.	.	.
CC(=O)/C=C/c1ccccc1Oc1c(F)c(F)nc(F)c1F	-5	i	i	i	i	-1.1	i	i	i
CC1CCN(C(=O)COC(=O)c2nn(C)c(=O)c3ccccc23)CC1	-8	i	i	i	i	0.37	.	.	.
CCCCn1c(N)c(N(CCOC)C(=O)C(C)N2C(=O)c3ccccc3C2=O)c(=O)[nH]c1=O (stereo not drawn)	-22	i	i	i	i	-1.3	.	.	.
COc1ccc(OC)c(Nc2cc(-c3ccccc3)nc(N)n2)c1	-11	i	-8.2*	i	.	0.01	32%*	i	i
COc1cccc(C(=O)C2CCCN(C(=O)CCc3scnc3C)C2)c1 (stereo not drawn)	-8	i	i	i	i	-0.24	.	.	.
O=c1sc(N2CCN(c3ccccc3F)CC2)nc2ccsc12	-10	i	-13*	i	i	-0.23	36%*	i	40%*
S=c1[nH]nc(-c2cc3c(s2)-c2ccccc2CC3)o1	134*	i	i	71*	i	2.2	i	i	i
CC1CCc2c(sc3ncnc(SCC(=O)Nc4ccc(C(=O)O)cc4)c23)C1 (stereo not drawn)	-17	i	i	i	i	0.02	.	.	.
COc1cccc(/C=N/NC(=O)c2nc(-c3ccccc3)cc(-c3ccccc3)n2)c1O	-28	i	-8.6*	i	i	1.6	i	i	i
SMILES	hERG protect	KCNQ1 inh	KCNK9 inh	KCNQ1 act	KCNK3 inh	Kir21 inh	KCNK9 block conf	Kir21 sel	HEK293 Tl ctr
COc1cccc(-c2ccc(SCc3ccccn3)nn2)c1	-23	i	i	i	i	-1.7	i	i	i
O=C(NCC(c1ccco1)N1CCc2ccccc2C1)c1ccc(Br)cc1 (stereo not drawn)	-10	i	i	i	i	-2.8	i	i	35%*
O=C(/C=C/c1ccco1)Oc1cc(Br)cc(/C=N/NC(=O)c2ccccc2O)c1	-11	i	-14*	i	i	-0.61	76%*	i	38%*
N#Cc1ccsc1NC(=O)COC(=O)c1cc2ccccc2cc1O	-13	i	i	i	i	3	.	.	.
CSc1ccccc1OCc1cc(C(=O)N2CCc3c(Cl)cccc3C2)no1	-12	i	i	i	i	0.07	i	i	i
Clc1cccc(N2CCN(Cc3nc(-c4ccccc4)no3)CC2)c1	-7	i	i	i	i	-0.04	i	i	i
O=C(O)CN1C(=O)/C(=C\c2cc([N+](=O)[O-])ccc2OCc2ccccc2Cl)SC1=S	-5	i	i	i	i	-0.74	i	i	i
COc1cc(OC)c(/C=N/NC(=O)c2ccncc2)c(OC)c1	-11	i	i	i	i	0.99	.	.	.
COc1ccc(CNC(=O)CN(c2cc(C)cc(C)c2)S(=O)(=O)c2c(C)noc2C)cc1	-6	i	-8.6*	i	i	-2	i	i	i
CCOCc1c(C(=O)NC2=Nc3ccccc3NC(CC)=C2C(=O)OCC)oc2ccccc12	-5	i	-16*	i	i	-2.5	47%*	i	i

Source: PubChem BioAssay (Johns Hopkins Ion Channel Center)
